Data set [1] deals with Rattus norvegicus. Put plainly: Toxicity in Wistar rat assessed as neutrophil level at 200 mg/kg, po for 14 days (reference value: 17.33 +/- 3.21%). It is filed as organism-based. The note with it: in vivo, 336 h.
In data set [2] the test system is Mus musculus. In words: Anticonvulsant activity in Swiss albino mouse assessed as protection against subcutaneous pentylenetetrazole-induced seizures at 5 mg/kg, ip administered 2 hrs prior to PTZ challenge and measured after 30 mins. Type of data set: functional. The note with it: in the assay text read “30 mg/kg” for “5 mg/kg”. The essentials: (§1)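 Mice get a single i.p. dose, then PTZ 85 mg/kg s.c. at 0.5, 1, 2, 3, 4 or 6 h after dosing. Seizure protection is recorded at each interval as percentage of six Swiss Albino mice protected.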

For data set [3], the system named is Rattus norvegicus. Put plainly: Toxicity in Wistar rat assessed as effect on total protein level at 200 mg/kg, po for 14 days. As to conditions: in vivo, 336 h. It is filed as organism-based. The essentials:
(§2)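 Normal Wistar rats are given 200 mg/kg orally for 14 days, with vehicle-treated controls. Serum liver markers (SGOT, SGPT, ALP, total protein, total bilirubin) and renal markers (urea, creatinine, uric acid) are then measured, mean ± S.D.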

The subject of data set [4] is Rattus norvegicus. In words: Toxicity in Wistar rat assessed as lymphocyte level at 200 mg/kg, po for 14 days (reference value: 77.33 +/- 2.08%). As to conditions: in vivo, 336 h. Type of data set: organism-based.
Data set [5] concerns Mus musculus. In words: Anticonvulsant activity in Swiss albino mouse assessed as protection against subcutaneous pentylenetetrazole-induced seizures at 300 mg/kg, ip administered 0.5 hrs prior to PTZ challenge and measured after 30 mins. It is filed as functional. The essentials: (§3)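 Male Swiss Albino mice (25–30 g), 6 per group, dosed i.p. with drugs in sterile saline, then challenged with PTZ 85 mg/kg s.c. (CD97), given at 10 ml/kg, 0.5 h or 4 h later. Each animal is observed singly for seizures. Protection is scored as protected/total animals.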

The subject of data set [6] is Rattus norvegicus. In words: Toxicity in Wistar rat assessed as effect on blood urea level at 200 mg/kg, po for 14 days. It is filed as organism-based. The note with it: in vivo, 336 h. In short, it runs like this:
as §2

Data set [7] has as its system Rattus norvegicus. Put plainly: Toxicity in Wistar rat assessed as effect on SGPT level at 200 mg/kg, po for 14 days. The note with it: in vivo, 336 h. It is filed as organism-based. The essentials:
as §2

Data set [8] has as its system Rattus norvegicus. In words: Toxicity in Wistar rat assessed as effect on sodium level at 200 mg/kg, po for 14 days. Type of data set: organism-based. The note with it: in vivo, 336 h.
Data set [9] has as its system Mus musculus. In words: Anticonvulsant activity in Swiss albino mouse assessed as protection against subcutaneous pentylenetetrazole-induced seizures at 5 mg/kg, ip administered 6 hrs prior to PTZ challenge and measured after 30 mins. It is filed as functional. The note with it: in the assay text read “30 mg/kg” for “5 mg/kg”. In short, it runs like this:
as §1

Data set [10] deals with T1, Prostaglandin G/H synthase 2 (Homo sapiens, UniProt P35354).
T1 sequence (P35354 whole entry): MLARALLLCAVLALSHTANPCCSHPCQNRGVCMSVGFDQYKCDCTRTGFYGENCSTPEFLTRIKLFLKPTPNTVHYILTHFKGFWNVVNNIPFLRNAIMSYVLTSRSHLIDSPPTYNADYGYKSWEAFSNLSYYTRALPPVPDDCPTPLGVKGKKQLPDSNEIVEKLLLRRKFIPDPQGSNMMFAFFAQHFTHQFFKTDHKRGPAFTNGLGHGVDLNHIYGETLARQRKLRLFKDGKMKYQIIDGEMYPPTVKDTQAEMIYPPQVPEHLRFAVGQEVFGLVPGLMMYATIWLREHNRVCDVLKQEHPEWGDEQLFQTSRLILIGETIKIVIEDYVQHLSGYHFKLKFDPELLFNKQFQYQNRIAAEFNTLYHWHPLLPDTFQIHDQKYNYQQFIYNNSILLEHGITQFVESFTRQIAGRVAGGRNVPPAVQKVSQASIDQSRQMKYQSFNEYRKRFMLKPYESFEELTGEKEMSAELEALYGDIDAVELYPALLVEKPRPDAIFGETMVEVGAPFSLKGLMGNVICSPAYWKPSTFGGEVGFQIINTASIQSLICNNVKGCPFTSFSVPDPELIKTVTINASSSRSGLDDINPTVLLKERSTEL
In words: Inhibition of human recombinant COX2 using arachidonic acid as substrate preincubated for 5 mins followed by substrate addition and measured after 2 mins by ADPH probe-based fluorescence assay. The essentials: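 Kit assay in 100 mM Tris-HCl pH 8.0. Enzyme, heme and inhibitor (DMSO stocks) are incubated 5 min at room temperature. ADPH is added, then arachidonic acid starts the reaction. After 2 min, fluorescence is read at ex 535/em 590 nm. Percent inhibition is taken versus the 100% activity well, background wells included. IC50 is derived from percentage inhibition, mean of three independent experiments.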

Data set [11] relates to Rattus norvegicus. Put plainly: Toxicity in Wistar rat assessed as effect on alkaline phosphatase level at 200 mg/kg, po for 14 days. It is filed as organism-based. The note with it: in vivo, 336 h. The essentials: as §2
Data set [12] relates to Rattus norvegicus. In words: Toxicity in Wistar rat assessed as effect on SGOT level at 200 mg/kg, po for 14 days. It is filed as organism-based. The note with it: in vivo, 336 h. In short, it runs like this: as §2
Data set [13] concerns Rattus norvegicus. In words: Toxicity in Wistar rat assessed as monocyte level at 200 mg/kg, po for 14 days (reference value: 2.67 +/- 0.58%). Type of data set: organism-based. The note with it: in vivo, 336 h.
For data set [14], the system named is Rattus norvegicus. In words: Toxicity in Wistar rat assessed as TLC level at 200 mg/kg, po for 14 days (reference value: 7.23 +/- 1 10^3/mm3). As to conditions: in vivo, 336 h. Type of data set: organism-based.
Data set [15] relates to Rattus norvegicus. Put plainly: Toxicity in Wistar rat assessed as platelet level at 200 mg/kg, po for 14 days (reference value: 1119 +/- 142.9 10^3/mm3). Type of data set: organism-based. The note with it: in vivo, 336 h.
For data set [16], the system named is Rattus norvegicus. Put plainly: Toxicity in Wistar rat assessed as hemoglobin level at 200 mg/kg, po for 14 days (reference value: 12.87 +/- 0.6 g/dl). It is filed as organism-based. As to conditions: in vivo, 336 h.
In data set [17] the test system is Mus musculus. Put plainly: Anticonvulsant activity in Swiss albino mouse assessed as protection against subcutaneous pentylenetetrazole-induced seizures at 5 mg/kg, ip administered 1 hr prior to PTZ challenge and measured after 30 mins. Type of data set: functional. The note with it: in the assay text read “30 mg/kg” for “5 mg/kg”. The essentials:
as §1

Data set [18] deals with Rattus norvegicus. Put plainly: Toxicity in Wistar rat assessed as effect on uric acid level at 200 mg/kg, po for 14 days. It is filed as organism-based. The note with it: in vivo, 336 h. The essentials: as §2
Data set [19] concerns Mus musculus. In words: Anticonvulsant activity in Swiss albino mouse assessed as protection against subcutaneous pentylenetetrazole-induced seizures at 30 mg/kg, ip administered 4 hrs prior to PTZ challenge and measured after 30 mins. Type of data set: functional. In short, it runs like this: as §3
For data set [20], the system named is Rattus norvegicus. In words: Cognitive enhancing effect in ip dosed PTZ-kindled Wistar rat assessed as exploration preference by novel object recognition test (reference value: 5.7%). Type of data set: functional.
Data set [21] relates to Rattus norvegicus. Put plainly: Toxicity in Wistar rat assessed as effect on phosphorous level at 200 mg/kg, po for 14 days. As to conditions: in vivo, 336 h. Type of data set: organism-based.
Data set [22] deals with Rattus norvegicus. Put plainly: Toxicity in Wistar rat assessed as effect on creatinine level at 200 mg/kg, po for 14 days. It is filed as organism-based. As to conditions: in vivo, 336 h. The essentials:
as §2

Data set [23] concerns Rattus norvegicus. In words: Toxicity in Wistar rat assessed as effect on calcium level at 200 mg/kg, po for 14 days. Type of data set: organism-based. As to conditions: in vivo, 336 h.
Data set [24] deals with Rattus norvegicus. In words: Toxicity in Wistar rat assessed as effect on chloride level at 200 mg/kg, po for 14 days. It is filed as organism-based. As to conditions: in vivo, 336 h.

`Cc1ccc(NC(=S)NNC(=O)Nc2ccc(S(C)(=O)=O)cc2)cc1`: the Activity in data set [1] is on record as 21.5%; in [2] it was 67%; in [3], “Non-Toxic”; in data set [4] it was 73%; in [5], 83%; in data set [6] it was “Non-Toxic”. The Activity result is given as “Non-Toxic” in data set [7]; “Non-Toxic” in data set [8]; 67% in [9]; “Non-Toxic” in data set [11]; “Non-Toxic” in [12]; 2.5% in data set [13]. The Activity is 6.25 ×10³ /mm3 in [14]; 990 ×10³ /mm3 in [15]; 14.15 g/dL in [16]; 67% in data set [17]; “Non-Toxic” in data set [18]; 83% in data set [19]. Also, the Activity in data set [20] is 3.9%; in data set [21], “Non-Toxic”; in data set [22], “Non-Toxic”; in [23] it was “Non-Toxic”; in data set [24] it was “Non-Toxic”. Moreover, the IC50 in data set [10] came out at 2.15 µM.

What is called IC50 is the concentration that inhibits the measured activity by half.

The record behind these values is ChEMBL document CHEMBL4152211, “Discovery of novel Methylsulfonyl phenyl derivatives as potent human Cyclooxygenase-2 inhibitors with effective anticonvulsant action: Design, synthesis, in-silico, in-vitro and in-vivo evaluation” (Eur J Med Chem, 2018).
